Data taken from ChEMBL document CHEMBL4007497, “Development of Potent and Selective Antagonists for the UTP-Activated P2Y4 Receptor” (J Med Chem, 2017).
Values joined by “and” are separate entries in the source; they are usually repeats but may differ in a detail not shown here. Equal values may be shown once.

Columns and labels:
P2Y purinoceptor 4 [1] = biological target: T1, P2Y purinoceptor 4 (Homo sapiens, UniProt P51582); test: Antagonist activity at human P2Y4 receptor transfected in human 1321N1 cells assessed as inhibition of UTP-activated intracellular calcium mobilization preincubated for 30 mins followed by UTP addition by fluo-4-dye based fluorescence assay; assay type: functional, cell-based
T1 sequence (P51582 whole entry): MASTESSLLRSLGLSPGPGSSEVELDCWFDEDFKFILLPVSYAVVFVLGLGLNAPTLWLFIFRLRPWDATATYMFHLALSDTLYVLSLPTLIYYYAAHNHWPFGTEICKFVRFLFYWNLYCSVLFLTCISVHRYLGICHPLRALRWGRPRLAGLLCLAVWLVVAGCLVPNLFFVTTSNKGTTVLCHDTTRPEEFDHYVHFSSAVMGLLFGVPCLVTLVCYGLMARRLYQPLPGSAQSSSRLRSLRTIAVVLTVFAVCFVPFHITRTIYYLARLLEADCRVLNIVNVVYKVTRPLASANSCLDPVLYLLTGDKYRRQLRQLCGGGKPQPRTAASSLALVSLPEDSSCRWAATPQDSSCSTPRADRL
In short: (§1)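 1321N1 astrocytoma cells stably expressing the human P2Y subtype, grown in DMEM with 10 % FCS and 200 μg/mL G418 at 37 °C. Plated 50,000 cells/well about 24 h before testing. Cells loaded with fluo-4 AM for 1 h, then placed in HBSS and preincubated 30 min with compound. Agonist was injected at about EC80: ADP 500 nM (P2Y1), UTP 500 nM (P2Y2, P2Y4), UDP 750 nM (P2Y6). Fluorescence read at ex 488/em 525 nm. At least three independent experiments in duplicate. IC50 obtained by nonlinear regression.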

P2Y purinoceptor 1 = P2Y purinoceptor 1 (Homo sapiens, UniProt P47900); test: Antagonist activity at human P2Y1 receptor transfected in human 1321N1 cells assessed as inhibition of ADP-activated intracellular calcium mobilization preincubated for 30 mins followed by ADP addition by fluo-4-dye based fluorescence assay; assay type: functional, cell-based; in short: as §1
Chain of P2Y purinoceptor 1 (P47900 whole entry): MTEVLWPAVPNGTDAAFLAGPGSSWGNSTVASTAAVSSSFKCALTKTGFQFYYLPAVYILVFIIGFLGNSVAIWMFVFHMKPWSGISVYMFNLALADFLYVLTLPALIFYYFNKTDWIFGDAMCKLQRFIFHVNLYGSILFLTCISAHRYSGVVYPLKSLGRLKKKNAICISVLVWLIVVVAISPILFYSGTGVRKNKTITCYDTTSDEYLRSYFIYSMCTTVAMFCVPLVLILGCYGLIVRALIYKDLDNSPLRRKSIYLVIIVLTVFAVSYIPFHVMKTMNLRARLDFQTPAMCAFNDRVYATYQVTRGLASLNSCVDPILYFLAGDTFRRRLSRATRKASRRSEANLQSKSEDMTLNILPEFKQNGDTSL

P2Y purinoceptor 6 = P2Y purinoceptor 6 (Homo sapiens, UniProt Q15077); test: Antagonist activity at human P2Y6 receptor transfected in human 1321N1 cells assessed as inhibition of UDP-activated intracellular calcium mobilization preincubated for 30 mins followed by UDP addition by fluo-4-dye based fluorescence assay; assay type: functional, cell-based; in short: as §1
Chain of P2Y purinoceptor 6 (Q15077 whole entry): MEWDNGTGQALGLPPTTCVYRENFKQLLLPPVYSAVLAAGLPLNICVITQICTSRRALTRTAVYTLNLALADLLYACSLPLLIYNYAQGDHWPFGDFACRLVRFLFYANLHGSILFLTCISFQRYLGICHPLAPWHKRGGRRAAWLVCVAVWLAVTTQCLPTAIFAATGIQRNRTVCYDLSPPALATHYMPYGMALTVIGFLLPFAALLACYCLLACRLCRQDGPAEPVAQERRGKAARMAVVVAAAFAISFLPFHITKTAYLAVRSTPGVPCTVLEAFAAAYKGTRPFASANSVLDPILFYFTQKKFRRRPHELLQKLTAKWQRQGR

P2Y purinoceptor 2 = P2Y purinoceptor 2 (Homo sapiens, UniProt P41231); test: Antagonist activity at human P2Y2 receptor transfected in human 1321N1 cells assessed as inhibition of UTP-activated intracellular calcium mobilization preincubated for 30 mins followed by UTP addition by fluo-4-dye based fluorescence assay; assay type: functional, cell-based; in short: as §1
Chain of P2Y purinoceptor 2 (P41231 whole entry): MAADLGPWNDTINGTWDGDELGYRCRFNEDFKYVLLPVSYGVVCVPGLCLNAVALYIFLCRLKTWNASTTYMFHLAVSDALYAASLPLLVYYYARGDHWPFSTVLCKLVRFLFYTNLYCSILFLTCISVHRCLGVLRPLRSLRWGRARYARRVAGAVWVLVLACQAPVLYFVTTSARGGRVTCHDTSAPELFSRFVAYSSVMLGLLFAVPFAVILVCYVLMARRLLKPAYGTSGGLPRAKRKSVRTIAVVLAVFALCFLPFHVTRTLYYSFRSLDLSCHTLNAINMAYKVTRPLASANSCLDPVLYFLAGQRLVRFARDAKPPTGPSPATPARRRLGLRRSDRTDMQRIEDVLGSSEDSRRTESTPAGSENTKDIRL

P2Y purinoceptor 12 = P2Y purinoceptor 12 (Homo sapiens, UniProt Q9H244); test: Antagonist activity at human P2Y12 receptor expressed in CHO cells assessed as inhibition of 2-MeSADP-induced beta-arrestin translocation preincubated for 30 mins followed by 2-MeSADP addition measured after 90 mins by luminescence-based topcount method; assay type: cell-based
Chain of P2Y purinoceptor 12 (Q9H244 whole entry): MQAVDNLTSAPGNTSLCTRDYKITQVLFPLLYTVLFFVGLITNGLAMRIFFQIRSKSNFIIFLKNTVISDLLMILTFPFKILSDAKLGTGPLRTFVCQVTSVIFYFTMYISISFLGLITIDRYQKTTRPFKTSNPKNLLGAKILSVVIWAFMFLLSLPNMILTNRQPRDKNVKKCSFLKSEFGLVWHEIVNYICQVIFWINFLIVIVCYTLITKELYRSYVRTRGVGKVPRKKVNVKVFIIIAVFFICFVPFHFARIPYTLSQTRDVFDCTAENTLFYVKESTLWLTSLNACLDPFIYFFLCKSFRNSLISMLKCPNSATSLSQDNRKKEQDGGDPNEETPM

P2Y purinoceptor 4 [2] = biological target: T1, P2Y purinoceptor 4; test: Antagonist activity at human P2Y4 receptor transfected in human 1321N1 cells assessed as inhibition of UTP-activated intracellular calcium mobilization at 30 uM preincubated for 30 mins followed by UTP addition by fluo-4-dye based fluorescence assay; assay type: functional, cell-based
P2Y purinoceptor 4 [3] = biological target: T1, P2Y purinoceptor 4; test: Antagonist activity at human P2Y4 receptor transfected in human 1321N1 cells assessed as inhibition of UTP-activated intracellular calcium mobilization at 100 uM preincubated for 30 mins followed by UTP addition by fluo-4-dye based fluorescence assay; assay type: functional, cell-based

Row | SMILES | IC50 (P2Y purinoceptor 4 [1]) [µM] | further results
1 | Nc1c(S(=O)(=O)O)cc(Nc2cccc(Cl)c2)c2c1C(=O)c1ccccc1C2=O | 2.34 | 
2 | COc1cccc(Nc2cc(S(=O)(=O)O)c(N)c3c2C(=O)c2ccccc2C3=O)c1 [listing 1 of 3 here] | 1.7 | 
3 | Nc1c(S(=O)(=O)O)cc(Nc2ccc(Oc3ccc(F)cc3)cc2)c2c1C(=O)c1ccccc1C2=O | 1.69 | 
4 | Cc1ccccc1Nc1cc(S(=O)(=O)O)c(N)c2c1C(=O)c1ccccc1C2=O | 3.49 | 
5 | Nc1c(S(=O)(=O)O)cc(Nc2ccc(Cc3ccccc3)cc2)c2c1C(=O)c1ccccc1C2=O | 3.45 | 
6 | COc1cccc(Nc2cc(S(=O)(=O)O)c(N)c3c2C(=O)c2ccccc2C3=O)c1 [listing 2 of 3 here] | > 10 | 
7 | Cc1ccc(Sc2ccc(Nc3cc(S(=O)(=O)O)c(N)c4c3C(=O)c3ccccc3C4=O)cc2)cc1C | 0.482 | IC50 (P2Y purinoceptor 1): 4.55 µM; IC50 (P2Y purinoceptor 6): 4.36 µM; IC50 (P2Y purinoceptor 2): 10.2 µM; IC50 (P2Y purinoceptor 12): 2.34 µM
8 | Cc1ccc(C)c(Nc2cc(S(=O)(=O)O)c(N)c3c2C(=O)c2ccccc2C3=O)c1 | 11.2 | 
9 | Nc1c(S(=O)(=O)O)cc(Nc2cccc(C(=O)O)c2)c2c1C(=O)c1ccccc1C2=O | 23.4 | 
10 | COc1cc(Nc2cc(S(=O)(=O)O)c(N)c3c2C(=O)c2ccccc2C3=O)cc(OC)c1 | 9.25 | 
11 | Cc1cc(Nc2cc(S(=O)(=O)O)c(N)c3c2C(=O)c2ccccc2C3=O)ccc1Cl | 1.65 | 
12 | Nc1c(S(=O)(=O)O)cc(Nc2ccc(Oc3ccc(Cl)cc3)cc2)c2c1C(=O)c1ccccc1C2=O | 0.373 | 
13 | COc1cc(Nc2cc(S(=O)(=O)O)c(N)c3c2C(=O)c2ccccc2C3=O)ccc1C | 4.13 | 
14 | COc1cccc(Nc2cc(S(=O)(=O)O)c(N)c3c2C(=O)c2ccccc2C3=O)c1 [listing 3 of 3 here] |  | inhibition (P2Y purinoceptor 4 [2]): 77%
15 | Nc1c(S(=O)(=O)O)cc(Nc2ccc(F)cc2C(=O)O)c2c1C(=O)c1ccccc1C2=O [listing 1 of 2 here] | > 100 | 
16 | Nc1c(S(=O)(=O)O)cc(Nc2ccc(Oc3ccc(Br)cc3)cc2)c2c1C(=O)c1ccccc1C2=O | 1.76 | 
17 | Cc1ccc(Nc2cc(S(=O)(=O)O)c(N)c3c2C(=O)c2ccccc2C3=O)c(C)c1 | 3.58 | 

Row | SMILES | IC50 (P2Y purinoceptor 4 [1]) [µM] | further results
18 | Nc1c(S(=O)(=O)O)cc(Nc2ccc(Oc3ccccc3)cc2)c2c1C(=O)c1ccccc1C2=O | 1.94 | 
19 | Nc1c(S(=O)(=O)O)cc(Nc2ccc(F)cc2C(=O)O)c2c1C(=O)c1ccccc1C2=O [listing 2 of 2 here] |  | inhibition (P2Y purinoceptor 4 [3]): 17% and 25%
20 | Nc1c(S(=O)(=O)O)cc(Nc2ccc(F)cc2)c2c1C(=O)c1ccccc1C2=O | 4.04 | 
21 | Nc1c(S(=O)(=O)O)cc(Nc2ccc(Br)cc2C(=O)O)c2c1C(=O)c1ccccc1C2=O | > 100 | inhibition (P2Y purinoceptor 4 [2]): 30%
22 | Nc1c(S(=O)(=O)O)cc(Nc2ccc(Nc3ccccc3)cc2)c2c1C(=O)c1ccccc1C2=O | 1.91 | 
23 | Nc1c(S(=O)(=O)O)cc(Nc2cccc(F)c2C(=O)O)c2c1C(=O)c1ccccc1C2=O | > 100 | inhibition (P2Y purinoceptor 4 [3]): 10%
24 | Nc1c(S(=O)(=O)O)cc(Nc2cccc(Br)c2)c2c1C(=O)c1ccccc1C2=O | 6.96 | 
25 | Nc1c(S(=O)(=O)O)cc(Nc2ccc(Sc3ccccc3)cc2)c2c1C(=O)c1ccccc1C2=O | 1.18 | 
26 | COc1cccc(Nc2cc(C)c(N)c3c2C(=O)c2ccccc2C3=O)c1 | > 30 | inhibition (P2Y purinoceptor 4 [2]): 38%
27 | Nc1c(S(=O)(=O)O)cc(Nc2cc(F)cc(F)c2)c2c1C(=O)c1ccccc1C2=O | 12.5 | 
28 | Nc1c(S(=O)(=O)O)cc(Nc2cccc(F)c2)c2c1C(=O)c1ccccc1C2=O | 1.39 | 
29 | Nc1c(S(=O)(=O)O)cc(NCc2ccccc2)c2c1C(=O)c1ccccc1C2=O | 14.4 | 
30 | O=C1c2ccccc2C(=O)c2c(Nc3cccc(F)c3)cc(S(=O)(=O)O)cc21 | 30 | 
31 | CCCc1cccc(Nc2cc(S(=O)(=O)O)c(N)c3c2C(=O)c2ccccc2C3=O)c1 | 2.99 | 
32 | Cc1cc(Cl)ccc1Nc1cc(S(=O)(=O)O)c(N)c2c1C(=O)c1ccccc1C2=O | 2.2 | 
33 | Cc1cccc(Nc2cc(S(=O)(=O)O)c(N)c3c2C(=O)c2ccccc2C3=O)c1 | 2.22 | 
